Results from ChEMBL document CHEMBL1629469, “Pharmacophore model for pentamidine analogs active against Plasmodium falciparum” (Eur J Med Chem, 2010).

Legend:
[1] = tested on: Plasmodium falciparum; experiment: Antimalarial activity against chloroquine and pyrimethamine -resistant Plasmodium falciparum K1 after 48 hrs by [3H]hypoxanthine incorporation assay; format: functional, organism-based
Summary of the method: (§1)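 Asexual erythrocytic parasites in human red cells (1.25% hematocrit, 0.3% parasitemia) exposed to serial drug dilutions in RPMI 1640 with Hepes, AlbuMAX II, bicarbonate and neomycin. Incubation at 37 C under 93% N2/4% CO2/3% O2; [3H]hypoxanthine added after 48 h, then 24 h more. Incorporation counted by scintillation. IC50 taken from sigmoidal curves; four independent runs, each in duplicate; DMSO below 1%.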

[2] = tested on: Plasmodium falciparum; experiment: Antimalarial activity against drug -sensitive Plasmodium falciparum NF54 after 48 hrs by [3H]hypoxanthine incorporation assay; format: functional, organism-based; summary of the method: as §1

Compound	IC50 [1]	IC50 [2]
Fc1cc(OCCCCCOc2ccc(C3=NCCN3)c(F)c2)ccc1C1=NCCN1	8.51 nM	50.1 nM
N=C(Nc1ccc(OCCCCCOc2ccc(NC(=N)c3ccccc3)cc2)cc1)c1ccccc1	245 nM	34.7 nM
CN1CCN=C1c1ccc(OCCCCCOc2ccc(C3=NCCN3C)cc2)cc1	501 nM	204 nM
Oc1cc(OCCCCCOc2ccc(C3=NCCN3)c(O)c2)ccc1C1=NCCN1	123 nM	58.9 nM
CCOC(=O)c1cc(C2=NCCN2)ccc1OCCCCCOc1ccc(C2=NCCN2)cc1C(=O)OCC	33.1 nM	234 nM
CNC(=N)c1ccc(OCCCCCOc2ccc(C(=N)NC)cc2)cc1	5.01 nM	26.9 nM
c1cc(C2=NCCN2)ccc1OCCCCCOc1ccc(C2=NCCN2)cc1	3.39 nM	34.7 nM
CC(C)NC(=N)c1ccc(OCCCCCOc2ccc(C(=N)NC(C)C)c(O)c2)cc1O	741 nM	955 nM
N=C(N)c1ccc(OCCCCCOc2ccc(C(=N)N)cc2)cc1 [PENTAMIDINE]	12.3 nM	56.2 nM
N/N=C(\N)c1ccc(OCCCCCOc2ccc(/C(N)=N/N)cc2)cc1	562 nM	282 nM
N=C(N)c1ccc(OCCCCCOc2ccc(C(=N)N)c(O)c2)cc1O	631 nM	407 nM
CC(C)NC(=N)c1ccc(OCCCCCOc2ccc(C(=N)NC(C)C)c(F)c2)cc1F	646 nM	191 nM
CCOC(=O)c1cc(C(=N)N)ccc1OCCCCCOc1ccc(C(=N)N)cc1C(N)=O	17 nM	120 nM
N=C(N)c1ccc(SCCCCCSc2ccc(C(=N)N)cc2)cc1	23.4 nM	34.7 nM
COc1cc(C2=NCCN2)ccc1OCCCCCOc1ccc(C2=NCCN2)cc1OC	24 nM	112 nM
CCOC(=O)c1cc(C(=N)N)ccc1OCCCCCOc1ccc(C(=N)N)cc1C(=O)OCC	26.3 nM	97.7 nM
CCOC(=O)c1cc(C(=N)NC(C)C)ccc1OCCCCCOc1ccc(C(=N)NC(C)C)cc1C(=O)OCC	14.5 nM	28.2 nM
N=C(N)c1ccc(OCCCCCOc2ccc(C(=N)N)cc2Cl)c(Cl)c1	32.4 nM	105 nM
N=C(N)c1ccc(OCCCCCOc2ccc(C(=N)N)c(F)c2)cc1F	18.2 nM	81.3 nM
CC(=N)Nc1ccc(OCCCCCOc2ccc(NC(C)=N)cc2)cc1	57.5 nM	468 nM
N=C(N)c1ccc(OCCCCCOc2ccc(C(=N)N)cc2Br)c(Br)c1	18.2 nM	52.5 nM
N=C(N)c1ccc(OCCCCCOc2ccc(C(=N)N)cc2C(N)=O)c(C(N)=O)c1	47.9 nM	302 nM
